From ChEMBL document CHEMBL1649302, “New small-molecule inhibitor class targeting human immunodeficiency virus type 1 virion maturation” (Antimicrob Agents Chemother, 2009)

Legend:
[1] = test system: Human immunodeficiency virus 1; assay: Antiviral activity against HIV1 NL4-3 infected in HEK293 cells assessed as decrease in virus production at 2 times EC90 after 72 hrs by beta-galactosidase reporter gene assay; format: functional
[2] = test system: Human immunodeficiency virus 1; assay: Antiviral activity against wild type HIV1 infected in human HeLa cells assessed as decrease in viral infection after 72 hrs by beta-galactosidase reporter gene assay; format: functional, organism-based; conditions: Human immunodeficiency virus 1, HeLa
Method in brief: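 HeLa CD4 LTR/β-Gal cells (1 × 10⁴/well, DMEM + 10% FBS) were pretreated with half-log compound dilutions. They were then infected at MOI 0.03 with single-cycle NL4-3 ΔEnv reporter virus pseudotyped with envelope from HEK 293 cotransfection. EC50 was the concentration halving β-galactosidase activity versus infected untreated cells. Values are mean ± SD or representative of three experiments.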

[3] = test system: Human immunodeficiency virus 1; assay: Antiviral activity against HIV1 harboring spacer peptide A1V mutant protein infected in human HeLa cells assessed as decrease in viral infection after […] by beta-galactosidase reporter gene assay; format: functional, organism-based; conditions: Human immunodeficiency virus 1, HeLa
Method in brief: (§1)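 MT-2 cells were infected for 2 h with wild-type NL4-3 or recombinant NL4-3 carrying CA I201V or SP1 A1V. They were then cocultured with HeLa CD4 LTR/beta-Gal indicator cells in serially diluted compound. Beta-gal reporter was read after 4 days. EC50s are means ± SD of 3–6 experiments. Fold change is mutant EC50 divided by wild-type EC50.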

[4] = test system: Human immunodeficiency virus 1; assay: Antiviral activity against HIV1 NL4-3 infected in human HeLa cells assessed as decrease in single-cycle viral infection after 72 hrs by beta-galactosidase reporter gene assay; format: functional, organism-based; conditions: Human immunodeficiency virus 1, NL4-3, HeLa
Method in brief: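 HeLa CD4 LTR/beta-Gal cells (1 × 10⁴/well, DMEM + 10% FBS) were pre-dosed with half-log compound dilutions. They were infected at MOI 0.03 with single-cycle NL4-3 reporter virus made by cotransfecting HEK 293 cells with pNL4-3deltaEnv and an NL4-3 envelope vector. EC50 is from beta-gal reporter activity relative to infected untreated cells, across three experiments.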

[5] = test system: Human immunodeficiency virus 1; assay: Selectivity ratio of EC50 for HIV1 harboring spacer peptide A1V mutant protein infected in human HeLa cells to EC50 for wild type HIV1 infected in human HeLa cells; format: functional; method in brief: as §1
[6] = test system: Human immunodeficiency virus 1; assay: Selectivity ratio of EC50 for HIV1 harboring capsid I201V mutant protein infected in human HeLa cells to EC50 for wild type HIV1 infected in human HeLa cells; format: functional; method in brief: as §1
[7] = test system: Human immunodeficiency virus 1; assay: Antiviral activity against HIV1 harboring capsid I201V mutant protein infected in human HeLa cells assessed as decrease in viral infection after 72 hrs by beta-galactosidase reporter gene assay; format: functional, organism-based; conditions: Human immunodeficiency virus 1, HeLa

In the case of Cc1c(O)cccc1C(=O)N[C@@H](CSc1ccccc1)[C@H](O)CN1C[C@H]2CCCC[C@H]2C[C@H]1C(=O)NC(C)(C)C [NELFINAVIR], the “inhibition (INH)” value [1] is reported as 76%, the EC50 [2] is reported as 16 nM and the EC50 [3] is reported as 38 nM. The EC50 [4] was over 1000 nM, the “Ratio EC50” value [5] was 2 and the “Ratio EC50” value [6] was 1. The EC50 [7] was 13 nM.

With C=C(C)[C@@H]1CC[C@]2(C(=O)O)CC[C@]3(C)[C@H](CC[C@@H]4[C@@]5(C)CC[C@H](OC(=O)CC(C)(C)C(=O)O)C(C)(C)[C@@H]5CC[C@]43C)[C@@H]12 [BEVIRIMAT] the EC50 [2] was 9 nM, the EC50 [3] was over 1000 nM and the “Ratio EC50” value [5] was over 111. The “Ratio EC50” value [6] was 32 and the EC50 [7] was 290 nM.

For O=C1Nc2ccc(Cl)cc2[C@@](C#CC2CC2)(C(F)(F)F)O1 [EFAVIRENZ], the “inhibition (INH)” value [1] was 24%, the EC50 [3] was 1 nM and the EC50 [7] was 0.6 nM.
